Experimental data published in ChEMBL document CHEMBL1138590, “Discovery of novel dihydro-9,10-ethano-anthracene carboxamides as glucocorticoid receptor modulators” (Bioorg Med Chem Lett, 2009).

Experiments:
Androgen receptor = target: T1, Androgen receptor (Homo sapiens, UniProt P10275); assay: Displacement of fluorescently labeled ligand from androgen receptor by fluorescence polarization assay
T1 sequence (P10275 whole entry): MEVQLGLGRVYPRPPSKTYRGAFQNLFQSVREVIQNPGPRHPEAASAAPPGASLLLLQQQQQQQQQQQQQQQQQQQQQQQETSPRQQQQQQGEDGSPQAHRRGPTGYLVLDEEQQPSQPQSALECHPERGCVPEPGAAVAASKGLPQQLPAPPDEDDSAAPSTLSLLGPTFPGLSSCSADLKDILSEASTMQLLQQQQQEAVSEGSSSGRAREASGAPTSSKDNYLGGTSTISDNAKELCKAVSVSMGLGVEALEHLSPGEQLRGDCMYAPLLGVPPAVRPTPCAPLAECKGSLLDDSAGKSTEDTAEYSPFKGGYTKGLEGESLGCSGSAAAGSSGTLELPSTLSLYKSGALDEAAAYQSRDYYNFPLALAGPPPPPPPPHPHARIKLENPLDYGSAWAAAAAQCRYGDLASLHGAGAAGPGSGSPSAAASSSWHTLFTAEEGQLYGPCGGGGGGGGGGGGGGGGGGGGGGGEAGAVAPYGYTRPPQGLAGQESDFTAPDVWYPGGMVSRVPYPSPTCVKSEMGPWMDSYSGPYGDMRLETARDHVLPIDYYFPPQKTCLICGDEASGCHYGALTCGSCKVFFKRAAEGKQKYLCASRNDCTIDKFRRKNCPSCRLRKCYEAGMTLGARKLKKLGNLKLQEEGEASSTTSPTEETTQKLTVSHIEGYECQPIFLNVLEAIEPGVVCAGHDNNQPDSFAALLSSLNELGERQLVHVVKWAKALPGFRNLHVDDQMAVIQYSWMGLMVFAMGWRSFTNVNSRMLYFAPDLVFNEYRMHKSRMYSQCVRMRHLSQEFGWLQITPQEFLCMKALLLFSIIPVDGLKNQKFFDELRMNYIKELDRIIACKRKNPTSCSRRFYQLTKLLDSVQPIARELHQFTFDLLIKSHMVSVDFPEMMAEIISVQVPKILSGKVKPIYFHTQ

Glucocorticoid receptor [1] = target: T2, Glucocorticoid receptor (Homo sapiens, UniProt P04150); assay: Displacement of FITC-dexamethasone from human recombinant glucocorticoid receptor alpha by fluorescence polarization assay
T2 sequence (P04150 whole entry): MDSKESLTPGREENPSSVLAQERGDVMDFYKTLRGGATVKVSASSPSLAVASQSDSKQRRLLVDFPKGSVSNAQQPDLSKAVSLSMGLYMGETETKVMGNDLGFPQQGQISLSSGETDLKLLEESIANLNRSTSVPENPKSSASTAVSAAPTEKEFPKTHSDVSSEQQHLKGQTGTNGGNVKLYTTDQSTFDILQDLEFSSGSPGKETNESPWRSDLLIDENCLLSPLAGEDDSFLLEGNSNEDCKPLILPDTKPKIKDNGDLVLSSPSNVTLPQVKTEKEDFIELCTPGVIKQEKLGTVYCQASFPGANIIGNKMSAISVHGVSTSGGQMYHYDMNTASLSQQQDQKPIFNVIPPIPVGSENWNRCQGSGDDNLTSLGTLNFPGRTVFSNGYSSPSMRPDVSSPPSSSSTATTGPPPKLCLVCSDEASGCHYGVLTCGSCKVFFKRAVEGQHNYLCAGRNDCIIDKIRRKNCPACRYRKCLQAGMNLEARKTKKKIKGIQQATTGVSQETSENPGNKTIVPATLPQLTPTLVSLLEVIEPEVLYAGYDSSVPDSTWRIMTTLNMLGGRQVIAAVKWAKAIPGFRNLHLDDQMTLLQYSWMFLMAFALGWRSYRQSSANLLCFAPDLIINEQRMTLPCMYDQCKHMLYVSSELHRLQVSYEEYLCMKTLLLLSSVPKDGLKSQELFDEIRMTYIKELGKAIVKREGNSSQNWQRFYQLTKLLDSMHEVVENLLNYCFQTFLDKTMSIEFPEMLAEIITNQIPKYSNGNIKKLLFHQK

Glucocorticoid receptor [2] = target: T2, Glucocorticoid receptor; assay: Agonist activity at GR ligand binding domain expressed in human NP1 cells assessed as glucocorticoid response element transactivation by GAL4 luciferase reporter gene assay; type: cell-based
Glucocorticoid receptor [3] = target: T2, Glucocorticoid receptor; assay: Transrepression activity at GR in IL-1-beta-stimulated human A549 cells assessed as inhibition of NF-kappaB-dependent E-selectin transcription by luciferase reporter gene assay; type: cell-based
Glucocorticoid receptor [4] = target: T2, Glucocorticoid receptor; assay: Transrepression activity at GR in PMA-stimulated human A549 cells assessed as inhibition of AP1 response element-induced luciferase reporter gene activity; type: cell-based
Estrogen receptor = target: T3, Estrogen receptor (Homo sapiens, UniProt P03372); assay: Displacement of […] from estrogen receptor alpha by fluorescence polarization assay
T3 sequence (P03372 whole entry): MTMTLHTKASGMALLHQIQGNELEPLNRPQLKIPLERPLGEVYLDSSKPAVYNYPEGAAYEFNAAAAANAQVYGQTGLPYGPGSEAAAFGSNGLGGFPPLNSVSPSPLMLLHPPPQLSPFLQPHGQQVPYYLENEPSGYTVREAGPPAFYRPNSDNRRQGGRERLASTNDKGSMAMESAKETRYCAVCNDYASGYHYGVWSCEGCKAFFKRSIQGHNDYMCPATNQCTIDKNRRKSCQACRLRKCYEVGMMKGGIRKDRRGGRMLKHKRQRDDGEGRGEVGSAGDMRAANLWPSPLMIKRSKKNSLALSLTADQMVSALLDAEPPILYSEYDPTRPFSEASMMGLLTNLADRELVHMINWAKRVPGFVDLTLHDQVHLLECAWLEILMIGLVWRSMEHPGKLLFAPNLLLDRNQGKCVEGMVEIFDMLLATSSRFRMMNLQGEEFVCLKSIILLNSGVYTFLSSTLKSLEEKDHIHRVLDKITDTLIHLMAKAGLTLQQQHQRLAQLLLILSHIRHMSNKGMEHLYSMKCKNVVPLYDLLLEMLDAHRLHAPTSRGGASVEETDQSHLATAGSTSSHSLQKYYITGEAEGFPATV
In short: (§1)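 Fluorescence polarization competition binding: the test compound competes with a fluorescently labelled ligand for binding to the full-length receptor or its ligand-binding domain. IC50 is fitted from the polarization signal with a four-parameter logistic equation. Ki is derived by Cheng–Prusoff, Ki = IC50/(1 + ligand concentration/Kd). Values are means of duplicate experiments.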

Progesterone receptor = target: T4, Progesterone receptor (Homo sapiens, UniProt P06401); assay: Displacement of […] from progesterone receptor by fluorescence polarization assay
T4 sequence (P06401 whole entry): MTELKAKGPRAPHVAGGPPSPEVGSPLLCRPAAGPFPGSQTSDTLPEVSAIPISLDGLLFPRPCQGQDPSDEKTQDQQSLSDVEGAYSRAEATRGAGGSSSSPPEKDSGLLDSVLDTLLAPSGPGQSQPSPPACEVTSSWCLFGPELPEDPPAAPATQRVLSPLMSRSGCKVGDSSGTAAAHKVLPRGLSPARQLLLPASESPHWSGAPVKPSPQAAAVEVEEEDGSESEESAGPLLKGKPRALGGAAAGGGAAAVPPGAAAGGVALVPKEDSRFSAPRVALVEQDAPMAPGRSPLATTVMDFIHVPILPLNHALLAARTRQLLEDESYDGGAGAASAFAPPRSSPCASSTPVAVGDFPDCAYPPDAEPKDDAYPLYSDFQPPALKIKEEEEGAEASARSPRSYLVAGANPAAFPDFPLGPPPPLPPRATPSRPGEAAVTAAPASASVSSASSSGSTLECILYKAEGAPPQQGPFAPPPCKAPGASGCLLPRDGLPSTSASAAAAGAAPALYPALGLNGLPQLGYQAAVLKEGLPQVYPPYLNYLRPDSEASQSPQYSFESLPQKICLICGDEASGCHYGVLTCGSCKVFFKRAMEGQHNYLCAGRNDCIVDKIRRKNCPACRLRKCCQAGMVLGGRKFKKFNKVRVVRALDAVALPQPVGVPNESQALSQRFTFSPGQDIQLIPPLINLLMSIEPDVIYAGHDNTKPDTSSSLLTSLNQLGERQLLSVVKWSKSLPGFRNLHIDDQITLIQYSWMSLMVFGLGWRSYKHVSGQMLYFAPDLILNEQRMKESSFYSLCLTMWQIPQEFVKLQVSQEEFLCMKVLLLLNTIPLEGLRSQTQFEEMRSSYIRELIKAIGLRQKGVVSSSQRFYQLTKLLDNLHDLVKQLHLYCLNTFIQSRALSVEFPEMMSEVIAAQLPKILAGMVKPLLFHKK
In short: as §1

[5] = target: T5, Mineralocorticoid receptor (Homo sapiens) (UniProt P08235); assay: Antagonist activity at mineralocorticoid receptor in human A549 cells assessed as inhibition of 1.25 nM aldosterone-induced effect at 0.1 uM; type: functional, cell-based
T5 sequence (whole entry): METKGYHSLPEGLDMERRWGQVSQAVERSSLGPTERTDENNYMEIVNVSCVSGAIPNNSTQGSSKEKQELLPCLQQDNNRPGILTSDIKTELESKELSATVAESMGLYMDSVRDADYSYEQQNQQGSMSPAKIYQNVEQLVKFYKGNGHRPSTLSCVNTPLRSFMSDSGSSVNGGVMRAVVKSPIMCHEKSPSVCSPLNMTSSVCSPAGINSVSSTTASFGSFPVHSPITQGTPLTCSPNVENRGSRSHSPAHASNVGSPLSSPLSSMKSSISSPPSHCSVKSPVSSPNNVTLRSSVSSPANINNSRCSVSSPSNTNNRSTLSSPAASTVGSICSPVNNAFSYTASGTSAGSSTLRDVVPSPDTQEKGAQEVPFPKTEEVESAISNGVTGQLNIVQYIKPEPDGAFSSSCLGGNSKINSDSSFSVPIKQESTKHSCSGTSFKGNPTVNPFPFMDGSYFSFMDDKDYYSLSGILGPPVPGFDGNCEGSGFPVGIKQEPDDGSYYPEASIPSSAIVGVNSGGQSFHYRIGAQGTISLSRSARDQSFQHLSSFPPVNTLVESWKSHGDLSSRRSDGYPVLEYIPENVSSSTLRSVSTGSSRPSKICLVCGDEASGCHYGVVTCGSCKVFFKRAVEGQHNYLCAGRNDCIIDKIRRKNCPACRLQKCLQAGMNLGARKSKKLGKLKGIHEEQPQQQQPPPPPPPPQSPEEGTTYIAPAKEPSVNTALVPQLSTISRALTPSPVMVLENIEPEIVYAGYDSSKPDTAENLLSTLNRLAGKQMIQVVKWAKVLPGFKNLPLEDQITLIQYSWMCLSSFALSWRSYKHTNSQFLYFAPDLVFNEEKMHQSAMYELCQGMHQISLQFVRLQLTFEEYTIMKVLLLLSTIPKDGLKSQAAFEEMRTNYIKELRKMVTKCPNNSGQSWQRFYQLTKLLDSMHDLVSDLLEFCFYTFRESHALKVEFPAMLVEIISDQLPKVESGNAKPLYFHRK

[6] = Selectivity for human recombinant glucocorticoid receptor alpha over progesterone receptor
[7] = Selectivity for human recombinant glucocorticoid receptor alpha over androgen receptor
[8] = Selectivity for human recombinant glucocorticoid receptor alpha over estrogen receptor alpha

Compound: CC12CC(C)(C(=O)Nc3nccs3)C(c3ccccc31)c1ccccc12 (stereo in doubt; 17a)
- Ki (Androgen receptor): 2.9 µM
- Ki (Glucocorticoid receptor [1]): 0.001 µM
- EC50 (Glucocorticoid receptor [2]): 0.117 µM
- EC50 (Glucocorticoid receptor [3]): 0.0014 µM
- EC50 (Glucocorticoid receptor [4]): 0.0053 µM
- Ki (Estrogen receptor): > 5 µM
- Ki (Progesterone receptor): 0.031 µM

Compound: Cc1cnc(NC(=O)C2(C)CC3c4ccccc4C2c2ccccc23)s1 (single isomer, unassigned; isomer A) [listing 1 of 2 here]
- inhibition [5]: 5%
- fold change (FC) [6]: > 2500

Compound: CC1(C(=O)Nc2nccs2)CC2c3ccccc3C1c1ccccc12 (configuration not stated)
- fold change (FC) [7]: > 1000
- fold change (FC) [8]: > 1000
- Ki (Glucocorticoid receptor [1]): 0.0029 µM
- EC50 (Glucocorticoid receptor [2]): > 10 µM
- EC50 (Glucocorticoid receptor [3]): 0.0307 µM
- EC50 (Glucocorticoid receptor [4]): 0.268 µM

Compound: CC12CC(C)(C(=O)Nc3nncs3)C(c3ccccc31)c1ccccc12 (single isomer, unassigned; isomer A)
- Ki (Androgen receptor): 9.3 µM
- Ki (Glucocorticoid receptor [1]): 0.0013 µM
- EC50 (Glucocorticoid receptor [2]): 0.111 µM
- EC50 (Glucocorticoid receptor [3]): 0.0083 µM
- EC50 (Glucocorticoid receptor [4]): 0.0114 µM
- Ki (Estrogen receptor): > 5 µM
- Ki (Progesterone receptor): 0.035 µM

Compound: Cc1cnc(NC(=O)C2(C)CC3c4ccccc4C2c2ccccc23)s1 (single isomer, unassigned; isomer A) [listing 2 of 2 here]
- Ki (Androgen receptor): > 10 µM
- Ki (Glucocorticoid receptor [1]): 0.0041 µM
- EC50 (Glucocorticoid receptor [4]): 0.345 µM
- Ki (Estrogen receptor): > 5 µM
- Ki (Progesterone receptor): > 10 µM
